Experimental data from different studies.
Each line is one published result; the experiments were not run side by side.
Target: Serine/threonine-protein kinase Nek1 (NEK1, Homo sapiens, UniProt Q96PY6)
Residues used in one study (Q96PY6 1-1258): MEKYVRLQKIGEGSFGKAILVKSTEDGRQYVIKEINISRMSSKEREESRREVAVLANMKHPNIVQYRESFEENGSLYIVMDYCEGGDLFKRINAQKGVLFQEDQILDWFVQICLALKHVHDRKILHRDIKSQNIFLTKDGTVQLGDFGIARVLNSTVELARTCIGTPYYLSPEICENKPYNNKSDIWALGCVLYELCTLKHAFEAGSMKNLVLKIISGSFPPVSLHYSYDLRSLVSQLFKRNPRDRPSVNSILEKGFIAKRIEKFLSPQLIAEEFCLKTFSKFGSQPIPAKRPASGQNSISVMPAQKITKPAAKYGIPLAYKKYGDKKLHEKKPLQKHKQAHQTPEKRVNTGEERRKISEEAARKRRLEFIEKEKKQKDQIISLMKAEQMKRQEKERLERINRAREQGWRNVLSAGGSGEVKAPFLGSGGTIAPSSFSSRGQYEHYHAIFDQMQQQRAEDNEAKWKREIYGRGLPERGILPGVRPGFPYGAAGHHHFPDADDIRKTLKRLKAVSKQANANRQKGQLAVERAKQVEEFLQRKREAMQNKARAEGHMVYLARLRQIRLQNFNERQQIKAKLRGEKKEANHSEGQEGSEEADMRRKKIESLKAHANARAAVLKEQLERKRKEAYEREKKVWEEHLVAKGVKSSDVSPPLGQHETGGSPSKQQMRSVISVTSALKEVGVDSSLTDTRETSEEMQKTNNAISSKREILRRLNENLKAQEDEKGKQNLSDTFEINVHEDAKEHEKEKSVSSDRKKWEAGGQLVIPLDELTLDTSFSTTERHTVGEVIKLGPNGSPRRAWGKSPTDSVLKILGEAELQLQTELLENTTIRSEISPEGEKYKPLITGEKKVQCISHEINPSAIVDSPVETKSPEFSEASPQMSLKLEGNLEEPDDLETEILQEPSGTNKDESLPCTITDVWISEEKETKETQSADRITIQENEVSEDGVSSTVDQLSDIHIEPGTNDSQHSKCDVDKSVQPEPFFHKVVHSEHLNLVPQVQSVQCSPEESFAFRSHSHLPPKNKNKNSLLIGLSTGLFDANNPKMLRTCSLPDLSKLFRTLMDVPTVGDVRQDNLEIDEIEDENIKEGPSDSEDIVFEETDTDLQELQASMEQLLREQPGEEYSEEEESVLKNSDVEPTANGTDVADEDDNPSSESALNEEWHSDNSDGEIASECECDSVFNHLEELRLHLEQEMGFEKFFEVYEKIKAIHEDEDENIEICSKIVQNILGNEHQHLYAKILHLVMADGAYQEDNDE

| Structure (SMILES) | effect on | action | method | cells | concentration | measurement | value |
| --- | --- | --- | --- | --- | --- | --- | --- |
| COc1ccc(COc2ccc(Cc3cnc(N)nc3N)cc2OC)cc1 | cell-free assay |  |  |  | 0.5 µM | remaining signal | 95.6% |
| CC(C)(C)c1nc2c(s1)c1nc(N)ncc1c1ccc(NS(=O)(=O)c3c(F)cccc3F)c(F)c12 | enzyme activity | inhibitor | radiometric |  | 1 µM | remaining activity | 92% |
| CC(=O)N1CCC(c2ccc(C(=O)NC3=NCCN3)cc2C(F)(F)F)CC1 | cell-free assay |  | competition with immobilised ligand |  | 1 µM | remaining binding | 100% |
| O=C1NC(=O)c2cc(Nc3ccc(F)cc3)c(Nc3ccc(F)cc3)cc21 | cell-free assay |  |  |  | 0.5 µM | remaining signal | 88% |
| c1ccc(CNc2nc(N3CCOc4ccccc43)nc3c2CCCC3)cc1 | target engagement in cells | inhibitor | chemoproteomics |  | 20 mM | inhibition | -7.6% |
| COc1cc2ncnc(Nc3ccc(Oc4ccccc4)c(C)c3C)c2cc1OC | enzyme activity | inhibitor |  |  | 1 µM | inhibition | -2% |
| COc1cc(Cl)c(C(=O)N[C@@H](CN[C@H]2CC[C@@H](N)CC2)Cc2ccc(C#N)cc2)cc1-c1ccc(CN[C@H](C)c2ccc(C)cc2)o1 | enzyme activity | inhibitor |  |  | 1 µM | remaining activity | 93% |
| CN1CC(Oc2cnc(C#N)cc2-c2ccn3nc(NC(=O)C4CC4)cc3c2)C1 | enzyme activity | inhibitor |  |  | 1 µM | inhibition | 8% |
| CS(=O)(=O)CCNCc1ccc(-c2ccc3ncnc(Nc4ccc(OCc5cccc(F)c5)c(Cl)c4)c3c2)o1 | cell-free assay |  |  |  | 0.5 µM | remaining signal | 71.8% |
| CC/C(=N\NC(=O)NCc1cccc(O)c1)c1ccc(O)c(C)c1O | enzyme activity | inhibitor |  |  | 0.1 µM | inhibition | -6% |
| Cn1cnc(Br)c1C1=CN(c2ncnc3[nH]cnc23)CCS1 | enzyme activity | inhibitor | radiometric |  | 2 µM | inhibition | 96.5% |
| C[C@H](c1ccc(F)cc1)N(Cc1cccc(C(=O)O)c1)C(=O)c1cnc2ccccc2c1 | cell-free assay |  | competition with immobilised ligand |  | 1 µM | remaining binding | 100% |
| CCN1CCN(Cc2ccc(NC(=O)c3ccc(C)c(/C=C/c4cnc5[nH]ccc5c4OC)c3)cc2C(F)(F)F)CC1 | target engagement in cells | inhibitor | chemoproteomics | A-375 | 0.5 µM | inhibition | -15.8% |
| Nc1ncnc2occ(-c3ccc(NC(=O)Nc4cc(C(F)(F)F)ccc4F)cc3)c12 | cell-free assay | inhibitor |  |  | 20 µM | remaining signal | 22% |
| CCOCCn1cc(C(=O)Nc2ccc(-n3nc(-c4cccnc4)cc3C(F)(F)F)cn2)ccc1=O | cell-free assay |  | competition with immobilised ligand |  | 1 µM | remaining binding | 100% |
| O=C(Nc1cnn(-c2csc(C(=O)NC3COC3)c2)c1)Nc1ccccc1Cl | enzyme activity | inhibitor |  |  | 5 µM | remaining activity | 112% |
| C[C@@H]1CN(c2cc(-c3n[nH]c4ccc(OC5(C)CC5)cc34)ncn2)C[C@H](C)O1 | cell-free assay |  | competition with immobilised ligand |  | 0.1 µM | remaining binding | 100% |
| CCN1CCN(Cc2ccc(NC(=O)c3ccc(C)c(Oc4ccnc5[nH]ccc45)c3)cc2C(F)(F)F)CC1 | target engagement in cells | inhibitor | chemoproteomics | A-375 | 0.5 µM | inhibition | -10.4% |
| Nc1c(C(=O)NCc2ccc(C(=O)NCCCC3CCCCC3)cc2)cnn1-c1ccccc1 | cell-free assay |  | competition with immobilised ligand |  | 0.1 µM | remaining binding | 84% |
| O=C1Nc2ccc(Cl)cc2C1=Cc1cc(Cl)c(O)c(Cl)c1 | cell-free assay |  |  |  | 0.5 µM | remaining signal | 81.5% |
| C[C@H](c1ccnc(Nc2nc3ccc(-c4cc(N(C)C)ncn4)cc3[nH]2)c1)N1CCN(C(=O)CC(F)(F)F)CC1 | cell-free assay |  | competition with immobilised ligand |  | 0.1 µM | remaining binding | 93% |
| O=C(Nc1cnn(-c2csc(C(=O)NC3COC3)c2)c1)Nc1c(F)cccc1Cl | enzyme activity | inhibitor |  |  | 5 µM | remaining activity | 77.2% |
